# Data as given in ChEMBL document CHEMBL1944580, “Synthesis of novel sulfonamide-1,2,4-triazoles, 1,3,4-thiadiazoles and 1,3,4-oxadiazoles, as potential antibacterial and antifungal agents. Biological evaluation and conformational analysis studies” (2012).
# What was measured:
# Talaromyces funiculosus [1] = assay: Antifungal activity against Penicillium funiculosum ATCC 36839 treated for 72 hrs followed by sub-cultivated for 5 days by serial dilution method; assay type: functional
# In short: (§1)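 MFC obtained after the 72 h, 28 °C malt-broth microdilution (spore inoculum about 1.0 × 10^5 per well, compounds from 1 mg/ml DMSO). 2 µl was serially subcultured into 100 µl broth per well and incubated a further 5 days at 28 °C. MFC is the lowest concentration with no visible growth, taken as 99.5% killing of the original inoculum.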
# Bacillus cereus [2] = assay: Antibacterial activity against Bacillus cereus clinical isolate after 24 hrs by micro dilution method; assay type: functional
# In short: (§2)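 Microdilution MIC in 96-well plates. Bacterial suspensions adjusted in sterile saline to 1.0 × 10^5 CFU/ml, giving 1.0 × 10^4 cfu per well in LB broth. Compounds tested at up to 1 mg/ml. Plates incubated 24 h. MIC taken as the lowest concentration with no visible growth under a binocular microscope. OD at 655 nm was also read against a blank and the positive control. Streptomycin and ampicillin were the positive controls.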
# Bacillus cereus [3] = assay: Antibacterial activity against Bacillus cereus clinical isolate treated for 24 hrs followed by sub-cultivated for 72 hrs by micro dilution method; assay type: functional
# In short: (§3)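 2 µl from each well was serially subcultured into 100 µl fresh broth per well and incubated a further 72 h. MBC is the lowest concentration with no visible growth, taken as 99.5% killing of the original inoculum. Streptomycin and ampicillin were the positive controls.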
# Fulvia fulva [4] = assay: Antifungal activity against Fulvia fulva after 72 hrs by serial dilution method; assay type: functional
# In short: (§4)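 Modified microdilution MIC. Spores were washed from malt agar cultures with sterile 0.85% saline containing 0.1% Tween 80 and adjusted to about 1.0 × 10^5 per 100 µl well in malt broth. Compounds were dissolved in DMSO (1 mg/ml). Plates incubated 72 h at 28 °C. MIC is the lowest concentration with no visible growth under a binocular microscope. Bifonazole and ketoconazole were the references.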
# Aspergillus versicolor [5] = assay: Antifungal activity against Aspergillus versicolor ATCC 11730 treated for 72 hrs followed by sub-cultivated for 5 days by serial dilution method; assay type: functional; in short: as §1
# Escherichia coli [6] = assay: Antibacterial activity against Escherichia coli ATCC 35210 after 24 hrs by micro dilution method; assay type: functional; conditions: ATCC 35210, 24 h; in short: as §2
# Listeria monocytogenes [7] = assay: Antibacterial activity against Listeria monocytogenes NCTC 7973 after 24 hrs by micro dilution method; assay type: functional; conditions: NCTC 7973, 24 h; in short: as §2
# Listeria monocytogenes [8] = assay: Antibacterial activity against Listeria monocytogenes NCTC 7973 treated for 24 hrs followed by sub-cultivated for 72 hrs by micro dilution method; assay type: functional; in short: as §3
# Escherichia coli [9] = assay: Antibacterial activity against Escherichia coli ATCC 35210 treated for 24 hrs followed by sub-cultivated for 72 hrs by micro dilution method; assay type: functional; in short: as §3
# Trichoderma viride [10] = assay: Antifungal activity against Trichoderma viride IAM 5061 treated for 72 hrs followed by sub-cultivated for 5 days by serial dilution method; assay type: functional; in short: as §1
# Staphylococcus aureus [11] = assay: Antibacterial activity against Staphylococcus aureus ATCC 6538 after 24 hrs by micro dilution method; assay type: functional; conditions: ATCC 6538, 24 h; in short: as §2
# Aspergillus flavus [12] = assay: Antifungal activity against Aspergillus flavus ATCC 9643 after 72 hrs by serial dilution method; assay type: functional; conditions: ATCC 9643, 72 h; in short: as §4
# Salmonella typhimurium [13] = assay: Antibacterial activity against Salmonella Typhimurium ATCC 13311 treated for 24 hrs followed by sub-cultivated for 72 hrs by micro dilution method; assay type: functional, Salmonella enterica subsp. enterica serovar Typhimurium; conditions: Salmonella enterica; in short: as §3
# Salmonella typhimurium [14] = assay: Antibacterial activity against Salmonella Typhimurium ATCC 13311 after 24 hrs by micro dilution method; assay type: functional, Salmonella enterica subsp. enterica serovar Typhimurium; conditions: Salmonella enterica, ATCC 13311, 24 h; in short: as §2
# Aspergillus versicolor [15] = assay: Antifungal activity against Aspergillus versicolor ATCC 11730 after 72 hrs by serial dilution method; assay type: functional; conditions: ATCC 11730, 72 h; in short: as §4
# Penicillium ochrochloron [16] = assay: Antifungal activity against Penicillium ochrochloron ATCC 9112 after 72 hrs by serial dilution method; assay type: functional; conditions: ATCC 9112, 72 h; in short: as §4
# Aspergillus fumigatus [17] = assay: Antifungal activity against Aspergillus fumigatus human isolate after 72 hrs by serial dilution method; assay type: functional; in short: as §4
# Aspergillus flavus [18] = assay: Antifungal activity against Aspergillus flavus ATCC 9643 treated for 72 hrs followed by sub-cultivated for 5 days by serial dilution method; assay type: functional; in short: as §1
# Pseudomonas aeruginosa [19] = assay: Antibacterial activity against Pseudomonas aeruginosa ATCC 27853 treated for 24 hrs followed by sub-cultivated for 72 hrs by micro dilution method; assay type: functional; in short: as §3
# Micrococcus flavus [20] = assay: Antibacterial activity against Micrococcus flavus ATCC 10240 treated for 24 hrs followed by sub-cultivated for 72 hrs by micro dilution method; assay type: functional; in short: as §3
# Talaromyces funiculosus [21] = assay: Antifungal activity against Penicillium funiculosum ATCC 36839 after 72 hrs by serial dilution method; assay type: functional; conditions: ATCC 36839, 72 h; in short: as §4
# Staphylococcus aureus [22] = assay: Antibacterial activity against Staphylococcus aureus ATCC 6538 treated for 24 hrs followed by sub-cultivated for 72 hrs by micro dilution method; assay type: functional; in short: as §3
# Enterobacter cloacae [23] = assay: Antibacterial activity against Enterobacter cloacae human isolate after 24 hrs by micro dilution method; assay type: functional; in short: as §2
# Penicillium ochrochloron [24] = assay: Antifungal activity against Penicillium ochrochloron ATCC 9112 treated for 72 hrs followed by sub-cultivated for 5 days by serial dilution method; assay type: functional; in short: as §1
# Aspergillus fumigatus [25] = assay: Antifungal activity against Aspergillus fumigatus human isolate treated for 72 hrs followed by sub-cultivated for 5 days by serial dilution method; assay type: functional; in short: as §1
# Micrococcus flavus [26] = assay: Antibacterial activity against Micrococcus flavus ATCC 10240 after 24 hrs by micro dilution method; assay type: functional; conditions: ATCC 10240, 24 h; in short: as §2
# Fulvia fulva [27] = assay: Antifungal activity against Fulvia fulva treated for 72 hrs followed by sub-cultivated for 5 days by serial dilution method; assay type: functional; in short: as §1
# Enterobacter cloacae [28] = assay: Antibacterial activity against Enterobacter cloacae human isolate treated for 24 hrs followed by sub-cultivated for 72 hrs by micro dilution method; assay type: functional; in short: as §3
# Aspergillus niger [29] = assay: Antifungal activity against Aspergillus niger ATCC 6275 after 72 hrs by serial dilution method; assay type: functional; conditions: ATCC 6275, 72 h; in short: as §4
# Trichoderma viride [30] = assay: Antifungal activity against Trichoderma viride IAM 5061 after 72 hrs by serial dilution method; assay type: functional; conditions: IAM 5061, 72 h; in short: as §4
# Pseudomonas aeruginosa [31] = assay: Antibacterial activity against Pseudomonas aeruginosa ATCC 27853 after 24 hrs by micro dilution method; assay type: functional; conditions: ATCC 27853, 24 h; in short: as §2
# Aspergillus niger [32] = assay: Antifungal activity against Aspergillus niger ATCC 6275 treated for 72 hrs followed by sub-cultivated for 5 days by serial dilution method; assay type: functional; in short: as §1
Compound,MIC (Bacillus cereus [2]),MBC (Bacillus cereus [3]),MIC (Escherichia coli [6]),MIC (Listeria monocytogenes [7]),MBC (Listeria monocytogenes [8]),MBC (Escherichia coli [9]),MIC (Staphylococcus aureus [11]),MBC (Salmonella typhimurium [13]),MIC (Salmonella typhimurium [14]),MBC (Pseudomonas aeruginosa [19]),MBC (Micrococcus flavus [20]),MBC (Staphylococcus aureus [22]),MIC (Enterobacter cloacae [23]),MIC (Micrococcus flavus [26]),MBC (Enterobacter cloacae [28]),MIC (Pseudomonas aeruginosa [31]),further results
CCCCn1c(Cc2cc(OC)c(OC)cc2S(=O)(=O)N(C)C)n[nH]c1=S,240 µM,480 µM,480 µM,240 µM,240 µM,480 µM,240 µM,240 µM,240 µM,480 µM,480 µM,480 µM,240 µM,240 µM,240 µM,480 µM,MFC (Talaromyces funiculosus [1]): 240 µM; MIC (Fulvia fulva [4]): 120 µM; MFC (Aspergillus versicolor [5]): 480 µM; MFC (Trichoderma viride [10]): 120 µM; MIC (Aspergillus flavus [12]): 60 µM; MIC (Aspergillus versicolor [15]): 240 µM; MIC (Penicillium ochrochloron [16]): 120 µM; MIC (Aspergillus fumigatus [17]): 120 µM; MFC (Aspergillus flavus [18]): 240 µM; MIC (Talaromyces funiculosus [21]): 120 µM; MFC (Penicillium ochrochloron [24]): 480 µM; MFC (Aspergillus fumigatus [25]): 240 µM; MFC (Fulvia fulva [27]): 240 µM; MIC (Aspergillus niger [29]): 60 µM; MIC (Trichoderma viride [30]): 60 µM; MFC (Aspergillus niger [32]): 120 µM
CC1(C)S[C@@H]2[C@H](NC(=O)[C@H](N)c3ccccc3)C(=O)N2[C@H]1C(=O)O [AMPICILLIN],250 µM,370 µM,370 µM,370 µM,490 µM,740 µM,250 µM,490 µM,250 µM,1240 µM,370 µM,370 µM,370 µM,250 µM,490 µM,740 µM,–
